PRMT1 inh – PRMT1 methyltransferase inhibitors, primary screen, biochemical, fluorescence polarization; inhibition, % at 2.79 µM; 370,000 compounds, 1.3% hits; recombinant PRMT1, activity-based probe fluorescence polarization; Protein arginine N-methyltransferase 1 (Homo sapiens), Q99873;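 active = inhibition above about 21% made by adding two undisclosed values, limit read from the data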
Target sequence (Q99873 whole entry, looked up): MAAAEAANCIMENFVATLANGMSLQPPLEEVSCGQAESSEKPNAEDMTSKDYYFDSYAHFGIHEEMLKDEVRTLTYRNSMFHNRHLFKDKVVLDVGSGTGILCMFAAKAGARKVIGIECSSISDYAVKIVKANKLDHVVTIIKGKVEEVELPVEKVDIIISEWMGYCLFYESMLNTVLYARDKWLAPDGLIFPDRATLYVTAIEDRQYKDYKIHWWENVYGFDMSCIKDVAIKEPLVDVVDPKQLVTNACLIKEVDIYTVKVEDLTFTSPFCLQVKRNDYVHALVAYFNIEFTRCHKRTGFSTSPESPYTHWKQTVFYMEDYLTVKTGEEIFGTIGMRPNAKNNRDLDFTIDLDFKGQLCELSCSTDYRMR
TCR-CD3 inh – inhibitors of human TCR-CD3 interaction, primary screen, biochemical, fluorescence, TAMRA-labeled TCR probe; T-cell receptor (TCR); inhibition, % at 9.4 µM; 360,000 compounds, 0.37% hits; in the data active = inhibition above about 19%;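 note: recombinant mutant TCR 2C K166C tagged with TAMRA read by polarization; 0% = receptor in buffer alone and 100% = receptor with positive control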
rCAG binder-1 – binders of r(CAG) RNA repeats, primary screen, biochemical, fluorescence; r(CAG) RNA repeat, TO-PRO-1 dye displacement fluorescence; inhibition, % at 3 µM; 370,000 compounds, 1.3% hits; AID 651821, 2012;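 active = inhibition above the plate cutoff, the mean of all test compounds on that plate plus 3 SD, cut at about 35% in these data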;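 note: 0% = DMSO alone and 100% = 100 µM mitoxantrone as full dye displacement; higher means more dye released from RNA so lower well fluorescence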
mABHD4 FP – ABHD4 inhibitors, primary screen, biochemical, fluorescence polarization, mouse; (Lyso)-N-acylphosphatidylethanolamine lipase (Mus musculus), Q8VD66; purified mABHD4, FP-Rh probe fluorescence polarization; inhibition, % at 8.92 µM; 370,000 compounds, 0.54% hits;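 active = inhibition exceeding the mean over every tested compound plus 3 SD, cut at about 30% in these data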;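 note: 0% = plate median of compound wells and 100% = S159A mutant with DMSO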
Target sequence (Q8VD66 whole entry, looked up): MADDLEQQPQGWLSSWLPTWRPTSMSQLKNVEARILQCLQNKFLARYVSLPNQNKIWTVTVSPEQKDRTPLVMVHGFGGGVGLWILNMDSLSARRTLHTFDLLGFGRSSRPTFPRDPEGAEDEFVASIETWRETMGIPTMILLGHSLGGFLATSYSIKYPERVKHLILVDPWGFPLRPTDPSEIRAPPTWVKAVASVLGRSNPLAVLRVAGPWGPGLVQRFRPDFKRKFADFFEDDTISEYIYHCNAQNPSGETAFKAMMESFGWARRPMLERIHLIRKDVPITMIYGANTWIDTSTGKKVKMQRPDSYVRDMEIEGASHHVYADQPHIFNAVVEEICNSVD
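Test system: mABHD4 protein | Buffer or medium: HEPES pH 7.0 buffer, 150 mM NaCl, 0.01% Pluronic F-127 | Probe or stimulus: FP-Rh fluorescent activity-based probe, added after compound pre-incubation | Timing: Pre-incubation 45 min, probe exposure 60 min, at 25 °C | Technique: Fluorescence polarization, excitation 525 nm, emission 598 nm, BODIPY TMR filters | Repeats: Single well per compound (singlicate)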
SIAE primary – human SIAE inhibitors, primary screen, biochemical, fluorescence polarization, FP-Rh probe, 1536-well HTS. SIAE FP-Rh probe binding. AID 1053197, 2014. inhibition, % at 9.66 µM. 370,000 compounds, 0.69% hits;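 active = inhibition above a cutoff: mean of compounds within the control limits plus 3 SD of those, cut at about 17% in these data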;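 note: 0% = plate median of compound wells and 100% = probe without SIAE protein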
HTRA1 inhibitor – HTRA1 serine protease inhibitors, primary screen, biochemical, fluorescence polarization, HTS. recombinant HTRA1, FP-rhodamine activity-based probe. Q92743. inhibition, % at 5.96 µM. AID 504803, 2011. 340,000 compounds, 0.5% hits; in the data active = inhibition above about 36%;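 note: 0% = enzyme with DMSO and 100% = wells lacking enzyme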
rCAG bind conf – small molecules binding CAG repeat RNA – biochemical, fluorescence, confirmation. shares compounds with rCAG binder-1. r(CAG) RNA repeat, TO-PRO-1 dye displacement fluorescence. inhibition, % at 3 µM. 4,300 compounds, 70% hits. AID 652065, 2013;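 active = inhibition above a per-plate cutoff, the mean inhibition of sample wells plus 3 SD, cut at about 35% in these data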;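 note: loss of TO-PRO-1 fluorescence as compound displaces dye from 1x1 AA loop RNA; 0% = DMSO only wells and 100% = 100 µM mitoxantrone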
dCAG dye counter – displacement of TO-PRO-1 from CAG DNA duplex, counter-screen for rCAG RNA repeat binder project, biochemical, fluorescence, TO-PRO-1 dye, d(CAG) DNA oligo. shares compounds with rCAG binder-1. d(CAG) DNA oligo TO-PRO-1 dye displacement. inhibition, % at 3 µM. 4,300 compounds, 94% hits;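 active = inhibition above its plate's cutoff, the mean test-well inhibition plus 3 SD, cut at about 4.8% in these data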;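 note: 0% = DNA dye mix with DMSO and 100% = 100 µM mitoxantrone; hits displace the dye from DNA and so lower well fluorescence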
DNA CAG DR – inhibitors of DNA CAG/GTC TO-PRO-1 complex, dose response, counter-screen for rCAG RNA repeat binder project, biochemical, fluorescence, TO-PRO-1 dye | shares compounds with rCAG binder-1 | DNA CAG/GTC duplex TO-PRO-1 dye displacement fluorescence | IC50, µM | 250 compounds, 20% hits; in the data active = IC50 below about 10 µM
dCAG DNA bind – TO-PRO-1 dye complex inhibitors on d(CAG) DNA, dose response, counter-screen, biochemical, fluorescence, late stage; shares compounds with rCAG binder-1; d(CAG) DNA duplex TO-PRO-1 dye displacement; IC50, µM; 30 compounds, 80% hits; AID 720649, 2013
rCAG binder-2 – molecules binding r(CAG) RNA repeats, late stage dose response, late-stage follow-up, biochemical, fluorescence, dose response, powder samples; 30 compounds, 100% hits; AID 720651, 2013; shares compounds with rCAG binder-1; r(CAG) RNA TO-PRO-1 dye displacement; IC50, µM
An asterisk follows results filed as active. This is a sample that favours compounds with a hit; in the whole collection about 3.5% have one here. Unless noted, the rule behind the calls is not given here.

O=C(O)c1ccccc1NS(=O)(=O)c1ccc(NN=Cc2cccc(Cl)c2)c([N+](=O)[O-])c1 was read as PRMT1 inh 0.8, TCR-CD3 inh 4.0, rCAG binder-1 59.4*, mABHD4 FP 18.9, SIAE primary -2.3, HTRA1 inhibitor -13.9, rCAG bind conf 89.6* and dCAG dye counter 67.9*.
`O=C(O)c1cccc(NC(=S)NC(=O)c2cccc(OCc3ccccc3)c2)c1` gave PRMT1 inh 1.1, TCR-CD3 inh -4.2, rCAG binder-1 60.9*, mABHD4 FP -36.7, SIAE primary -13.7, HTRA1 inhibitor -26.3, rCAG bind conf 63.7* and dCAG dye counter 25.6*.
Screening Cc1cc(NS(=O)(=O)c2ccc(NC(=O)Nc3ccccc3)cc2)no1 returned PRMT1 inh -2.2, TCR-CD3 inh 5.3, rCAG binder-1 11.1, mABHD4 FP -6.2, SIAE primary 7.0 and HTRA1 inhibitor -1.9.
CC1(C(=O)NS(=O)(=O)Cc2ccccc2C(F)(F)F)CCN1C(=O)C/C=C/c1ccccc1 (stereo unspecified) was read as PRMT1 inh 3.8, TCR-CD3 inh 6.9, rCAG binder-1 46.0*, mABHD4 FP -2.1, SIAE primary -3.6, rCAG bind conf 51.4*, dCAG dye counter 10.5* and DNA CAG DR >29.9.
For CCc1cc(/C(Cc2cscn2)=N\O)c(O)cc1O the results were PRMT1 inh 4.9, TCR-CD3 inh -1.6, rCAG binder-1 -3.0, mABHD4 FP 4.1, SIAE primary 14.3 and HTRA1 inhibitor 9.3.
COc1ccc(C2c3[nH]c4ccccc4c3C[C@H]3C(=O)N(c4ccccc4C(=O)N4CCC[C@H]4C(=O)O)C(=O)N23)cc1 (stereo partly specified) was read as PRMT1 inh -2.8, TCR-CD3 inh 6.1, rCAG binder-1 37.2*, mABHD4 FP -5.0, SIAE primary 0.4, HTRA1 inhibitor -3.8, rCAG bind conf 51.1* and dCAG dye counter 16.4*.
`O=S1(=O)c2ccc(Br)cc2OC[C@@H](c2ccccc2)N1Cc1cn(Cc2ccccc2)nn1` gave PRMT1 inh 1.8, rCAG binder-1 7.1, mABHD4 FP 4.1 and SIAE primary -1.1.
For C[n+]1c(/C=C/c2ccc3c(c2)OCO3)ccc2ccccc21 the results were PRMT1 inh 1.5, TCR-CD3 inh -0.3, rCAG binder-1 -6.8, mABHD4 FP 5.4, SIAE primary 0.1 and HTRA1 inhibitor 0.7.
Screening CCS(=O)(=O)C1=NN2C(=N)/C(=C\c3ccc(OS(=O)(=O)c4ccccc4)cc3)C(=O)N=C2S1 returned HTRA1 inhibitor -14.0.
For CCc1nnc(NS(=O)(=O)c2ccc(NC(=O)c3cc(Cl)ccc3OC)cc2)s1 the results were PRMT1 inh 9.2, TCR-CD3 inh 6.6, rCAG binder-1 75.3*, mABHD4 FP -19.5, SIAE primary -20.6, HTRA1 inhibitor -28.2, rCAG bind conf 71.1*, dCAG dye counter 33.1* and DNA CAG DR inactive.
Cc1ccc(C(=O)Nc2ccccc2C(=O)O)cc1S(=O)(=O)Nc1ccc(Br)cc1 was read as PRMT1 inh -2.4, TCR-CD3 inh 2.2, rCAG binder-1 83.3*, mABHD4 FP -87.2, SIAE primary -41.1, HTRA1 inhibitor -92.1, rCAG bind conf 85.8* and dCAG dye counter 55.8*.
For COc1cc2ccccc2nn1 the results were PRMT1 inh 1.2, TCR-CD3 inh -10.5, rCAG binder-1 -3.2, mABHD4 FP 1.7, SIAE primary -1.0 and HTRA1 inhibitor 3.0.
Screening CCOC(=O)N1CCN(C(=O)C[C@H]2C[C@@]3(C(=O)OCC)CCCC4=C3N(CCC4)C2=O)CC1 returned PRMT1 inh 1.1, rCAG binder-1 -0.2, mABHD4 FP 4.2 and SIAE primary -0.5.
N#Cc1c(NC(=O)CSc2ccccn2)oc(-c2ccccc2)c1-c1ccccc1 was read as PRMT1 inh 0.8, TCR-CD3 inh 5.8, rCAG binder-1 8.1, mABHD4 FP -8.6, SIAE primary 1.2 and HTRA1 inhibitor -35.9.
Cc1ccc(S(=O)(=O)N2CC(C(=O)O)=CC[C@H]2c2ccc(Cl)cc2)cc1 was read as PRMT1 inh 3.6, TCR-CD3 inh -1.1, rCAG binder-1 37.2*, mABHD4 FP -10.8, SIAE primary 0.0, HTRA1 inhibitor -6.3, rCAG bind conf 16.3 and dCAG dye counter 3.8.
O=C(O)COc1ccc(/C=C/C(=O)c2ccc(C3CCCCC3)cc2)cc1 was read as PRMT1 inh 0.2, TCR-CD3 inh 6.7, rCAG binder-1 48.2*, mABHD4 FP -30.5, SIAE primary -5.6, HTRA1 inhibitor -32.8, rCAG bind conf 67.9* and dCAG dye counter 28.9*.
For CCOC(=O)N1CCN(S(=O)(=O)c2ccc(C(=O)NNc3nc4c(C)cc(C)cc4s3)cc2)CC1 the results were PRMT1 inh 7.4, TCR-CD3 inh -10.7, rCAG binder-1 68.9*, mABHD4 FP 15.9, SIAE primary 7.4, rCAG bind conf 64.3* and dCAG dye counter 24.6*.
`Cc1cccc(NC(=O)CN2CCN(C(=O)CNC(=O)c3ccc(-c4ccccc4)cc3)CC2)c1C` gave PRMT1 inh -4.7, TCR-CD3 inh -8.9, rCAG binder-1 6.7, mABHD4 FP -13.1, SIAE primary 1.4 and HTRA1 inhibitor 0.6.
For CC1=NN2C(=N)/C(=C\c3cc(C)n(-c4cccc(C)c4)c3C)C(=O)N=C2S1 the results were PRMT1 inh 3.8, TCR-CD3 inh -9.8, rCAG binder-1 6.3, mABHD4 FP -2.3, SIAE primary -4.0 and HTRA1 inhibitor 2.9.
